High-throughput results from PubChem.
CXCR6 block: blocks human CXCR6 beta-arrestin recruitment; inhibition, % at 20 µM; O00574; actives 0.36% (n = 360,000); CHO-K1 PathHunter CXCR6 beta-arrestin, luminescence; in the data active = inhibition above about 34%, passing the limit was not always enough;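 note: antagonist mode with CXCL16 agonist at 10 nM final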
CCR6 antag: blocks CCL20-driven beta-arrestin recruitment at human CCR6. P51684. actives 0.49% (n = 340,000). CHO-K1 CCR6 PathHunter beta-arrestin, luminescence, CCL20-stimulated. inhibition, % at 20 µM;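 active = compounds whose inhibition of the agonist-driven luminescence signal at 20 µM reaches about 50%, limit read from the data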;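 note: cells stimulated with CCL20 at 14 nM final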
m5-HT2A agonist: activates the mouse 5-HT2A serotonin receptor; CHO-K1 mHTR2A beta-arrestin complementation, luminescence; percent of 30 µM serotonin response; actives 0.66% (n = 360,000); P35363; activation, % at 7.6 µM;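 active = activation above a run cutoff, the mean activation of all tested compounds plus 3 SD, cut at about 14% in these data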
APJ antagonist: APJ receptor antagonism. P35414. CHO-K1 APJ beta-arrestin complementation, luminescence. inhibition, % at 20 µM. actives 0.32% (n = 330,000). AID 2521;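 active = inhibition above about 40% at 20 µM, limit read from the data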;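 note: cells challenged with 10 nM apelin-13 agonist together with compound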
Target sequence (P35414 whole entry, looked up): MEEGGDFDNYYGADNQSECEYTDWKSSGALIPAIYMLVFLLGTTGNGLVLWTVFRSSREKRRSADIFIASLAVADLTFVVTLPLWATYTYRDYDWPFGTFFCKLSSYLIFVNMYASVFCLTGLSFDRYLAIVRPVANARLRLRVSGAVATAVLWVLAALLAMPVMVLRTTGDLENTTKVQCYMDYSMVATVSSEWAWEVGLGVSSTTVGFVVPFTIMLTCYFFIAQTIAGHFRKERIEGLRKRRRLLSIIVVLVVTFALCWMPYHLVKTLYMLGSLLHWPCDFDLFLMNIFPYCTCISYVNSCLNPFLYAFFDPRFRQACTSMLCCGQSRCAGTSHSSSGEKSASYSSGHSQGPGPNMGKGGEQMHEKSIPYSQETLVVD
EBI2 block: EBI2 (human) antagonism | EBI2 beta-arrestin recruitment, luminescence, 7a,25-OHC stimulated | actives 0.81% (n = 360,000) | P32249 | inhibition, % at 5 µM; in the data active = inhibition above about 38%;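 note: enzyme fragment complementation signal reports receptor beta-arrestin coupling in cells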
APJ ag: activates the human apelin receptor APJ. P35414. CHO-K1 APJ PathHunter beta-arrestin, luminescence; 0% DMSO wells, 100% apelin. activation, % at 20 µM. actives 0.11% (n = 330,000). AID 2520;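 active = activation more than six SD over the plate average, tested at 20 µM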
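Test system: CHO-K1 APJ beta-arrestin complementation cell line | Compound: Single test compound dose, 20 µM final, 1% DMSO | Incubation: Compound 90 min 25 °C, reagent 1 h | Measured by: beta-gal luminescence | Read-out basis: APJ–arrestin association signal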
EBI2 antag conf: confirmation of human EBI2 receptor antagonists; EBI2 beta-arrestin luminescence, 7a,25-OHC antagonism; inhibition, % at 5 µM; AID 651997; shares compounds with EBI2 block; actives 29% (n = 2,400);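 active = inhibition of at least 50%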
EBI2 agonist: activates EBI2, counter-screen for EBI2 antagonists; EBI2-expressing cells, agonist mode, luminescence, 60 min; 0% vehicle, 100% 7α,25-dihydroxycholesterol control; AID 652000; shares compounds with EBI2 block; activation, % at 5 µM; 2,400 tested, under 10 active;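 active = activation of at least 50%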
bGal counter: beta-galactosidase inhibition counter-screen | shares compounds with EBI2 block | purified beta-galactosidase, luminescent Galacton Star, 15 min | inhibition, % at 5 µM | actives 1% (n = 2,400) | AID 652176;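 active = replicate-average signal at least 3 plate SD below neutral wells, shown as high inhibition, flagging enzyme-inhibiting false positives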;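 note: higher means stronger loss of beta-gal luminescence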
Hits are given with their value; i = inactive; nt = not tested or not shown; ! = not confirmed by another sample. Rows were chosen to be rich in hits. Some 2.2% of all compounds tested hit in one or more screens of this group.

SMILES | CXCR6 block | CCR6 antag | m5-HT2A agonist | APJ antagonist | EBI2 block | APJ ag | EBI2 antag conf | EBI2 agonist | bGal counter
O=C(NCc1ccc(F)cc1)C1CCCN(S(=O)(=O)c2ccc(Br)s2)C1 (stereo not given) | i | i | i | i | i | i | nt | nt | nt
O=C(NCCc1ccc(Cl)cc1)C1CCN(S(=O)(=O)N2CCCCC2)CC1 | i | i | i | i | 44 | i | i | i | i
CCOC(=O)c1c(NC(=O)CN2CCCc3ccccc32)sc(C(C)=O)c1C | i | i | i | i | i | i | nt | nt | nt
CCc1ccc(OCC(=O)Nc2ccc(S(=O)(=O)Nc3ccccn3)cc2)cc1 | i | i | i | i | 61.5 | i | i | i | i
CC(Oc1ccc(F)cc1)C(=O)Nc1ccc2ccccc2c1 (stereo not given) | i | i | i | i | 50 | i | i | i | i
CCCCNS(=O)(=O)c1cccc(NC(=O)[C@@H]2O[C@H](CO)[C@H](O)[C@H](O)[C@H]2O)c1 | i | nt | i | nt | i | nt | nt | nt | nt
COc1ccc(CCNC(=O)CSc2cn(Cc3cccc(C)c3)c3ccccc23)cc1OC | i | i | i | i | 55.0 | i | i | i | i
Cc1ccc(C(C[N+](=O)[O-])c2c(C)[nH]n(-c3ccccc3)c2=O)cc1 (stereo not given) | i | i | i | i | i | i | nt | nt | nt
Cc1ccc(CNC(=O)C2CCC(CNS(=O)(=O)c3cccs3)CC2)cc1 (stereo not given) | i | i | i | i | 66 | i | i | i | i
C=CCc1cccc(CNc2nc3ccccc3n2CCN2CCOCC2)c1O | i | i | i | i | 83 | i | 84 | i | i
CC(=O)NC(=S)Nc1sc2c(c1C(N)=O)CCC(C)C2 (stereo not given) | 39 | i | i | i | 37 | i | i | i | i
CN1C(=O)c2ccc(C(=O)Nc3ccc4c(c3)OCO4)cc2C1=O | i | i | i | i | 44.8 | i | i | i | i
CC(=O)c1ccc(NC(=O)/C=C/c2ccc(C)cc2)cc1 | i | i | i | i | 54 | i | i | i | i
COc1ccc(N2CCN(C(=O)c3cc(=O)c4cc(C)ccc4o3)CC2)cc1 | i | i | i | i | 92 | i | 82 | i | i
CCOC(=O)[C@]12CCCC=C1N(Cc1ccccc1)C(=O)[C@H](CC(=O)NCc1ccc(C)o1)C2 | nt | nt | i | nt | i | nt | nt | nt | nt
O=C(COC(=O)c1cc(NS(=O)(=O)c2cccs2)ccc1O)Nc1ccccc1 | i | i | i | i | i | i | nt | nt | nt
O=C(OCc1cn([C@H]2C[C@H](c3ccc(Cl)cc3)N(CC3CCCCC3)C[C@@H]2O)nn1)c1ccccc1 | i | nt | i | nt | i | nt | nt | nt | nt
NC(c1csc(Nc2ccc(C(F)(F)F)cn2)n1)C1CCCCC1 (stereo not given) | i | nt | i | nt | i | nt | nt | nt | nt
CC(C)(C)OC(=O)N1C(=O)[C@](OC(=O)c2ccccc2)(c2ccc(F)cc2)c2ccccc21 | i | nt | i | nt | i | nt | nt | nt | nt
CC(=O)Nc1cc(-c2ccc(C(=O)N3CCOCC3)cc2)cn2c(-c3ccc(S(C)(=O)=O)cc3)cnc12 | i | nt | i | nt | i | nt | nt | nt | nt
Cc1noc(C)c1C(=O)N(C)C[C@@H]1OCc2ccccc2-c2c(n(C)c3ccccc23)C(=O)N([C@H](C)CO)C[C@H]1C | i | nt | i | nt | i | nt | nt | nt | nt
Cc1ccc(S(=O)(=O)N2[C@@H](c3ccc(Cl)cc3)C(C(=O)OC(C)(C)C)=CC[C@H]2c2ccc(Cl)c(Cl)c2)cc1 | i | nt | i | nt | i | nt | nt | nt | nt
O=C(c1ccc(Cl)cc1)N1CCC(O)(CSc2ccccc2)CC1 | i | i | i | i | 67.8 | i | 71.0 | i | i
Cc1ccc(-c2nnc(N3CCN(C(=O)COc4ccccc4)CC3)c3ccccc23)cc1 | i | i | i | i | 86.2 | i | 53.0 | i | i
Cc1cc2c(cc1C)-n1nnnc1C(N(Cc1ccccc1)Cc1ccccc1)C(=O)N2 (stereo not given) | nt | nt | i | nt | i | nt | nt | nt | nt
SMILES | CXCR6 block | CCR6 antag | m5-HT2A agonist | APJ antagonist | EBI2 block | APJ ag | EBI2 antag conf | EBI2 agonist | bGal counter
COc1cc(SC)ccc1C(=O)N1CCN(S(=O)(=O)/C=C/c2ccccc2)CC1 | i | i | i | i | 65 | i | i | i | i
CN1CCN(C(=O)c2ccc(CSc3ccc(Cl)cc3)cc2)CC1 | i | i | i | i | i | i | nt | nt | nt
COCCOC(=O)C(C#N)c1nc2ccccc2nc1N1CCN(Cc2ccccc2)CC1 (stereo not given) | i | i | i | i | i | i | nt | nt | nt
CCOc1ccc(-c2nc(N)nc(C)c2-c2ccc(Cl)cc2)c(O)c1 | i | i | i | i | 54.5 | i | i | i | i
COc1ccc(OCCN2CCC(C(=O)NC(c3ccc(F)cc3)c3ncccc3C)CC2)cc1 (stereo not given) | i | nt | i | nt | 46 | nt | i | i | i
N#Cc1cccc(C2CC(OCCF)=CC(=O)O2)c1 (stereo not given) | nt | nt | i | nt | i | nt | nt | nt | nt
CCCCn1nnnc1C(c1ccccc1)N1CCN(c2cc(C)ccc2C)CC1 (stereo not given) | i | nt | i | nt | i | nt | nt | nt | nt
CCC(C)Sc1ccc(-c2nc3ccc(Cl)cn3c2NCc2ccccc2)cc1 (stereo not given) | i | i | i | i | 44 | i | i | i | i
O=C(NC1CCCCC1)c1cccc(NC(=O)c2ccccc2Cl)c1 | i | nt | i | nt | i | nt | nt | nt | nt
COc1ccc(-c2cc(-c3ccc(Br)cc3)nc3ncnn23)cc1OC | i | i | i | i | 60 | i | i | i | i
CCOc1ccc2nc(COC(=O)c3cccs3)c(C(=O)c3ccccc3)[n+]([O-])c2c1 | i | i | i | i | 47 | i | i | i | i
CN(C)c1ncnc2c1ncn2[C@H]1CN(Cc2ccc(F)cc2)C[C@@H](CO)O1 | i | nt | i | nt | i | nt | nt | nt | nt
COC(=O)c1sc(NC(=O)OCc2ccccc2)nc1CCNC(=O)OC(C)(C)C | nt | nt | i | nt | i | nt | nt | nt | nt
COc1ccc(NC(=O)c2ccc3c(c2)C(=O)N(CC2CCCO2)C3=O)cc1O (stereo not given) | i | i | i | i | i | i | nt | nt | nt
Cc1cccc(CCN=c2c([N+](=O)[O-])nn(-c3ccccc3)n2O)c1 | i | i | i | i | i | i | nt | nt | nt
CC(C)(C)OC(=O)N1CCN(c2ccc(CNC(=O)c3ccc(Cl)cc3)cc2)CC1 | i | i | i | i | 59 | i | i | i | i
CC1(C(=O)NCc2cccc3ccccc23)CCN1Cc1cccc2c1OCO2 (stereo not given) | i | nt | i | nt | i | nt | nt | nt | nt
Cc1ccc(S(=O)(=O)N2CCN(C(=O)c3ccc(-n4cncn4)c([N+](=O)[O-])c3)CC2)c(C)c1 | i | nt | i | nt | 63.5 | nt | i | i | i
